From ChEMBL document CHEMBL3120090, “High-affinity recognition of HIV-1 frameshift-stimulating RNA alters frameshifting in vitro and interferes with HIV-1 infectivity” (J Med Chem, 2014)
Values belong to the compound of their own block, whether it stands above or below them. Active and inactive are the calls of the source. The rule behind the calls is not given here.

What was measured:
[1] = test system: Human immunodeficiency virus 1; assay: Binding affinity to HIV-1 FSS RNA in HBS buffer at pH 7.4 assessed as association rate by surface plasmon resonance analysis
Summary of the method: (§1)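 RNA captured on SPR chips at low (~300 RU) and high (~1200 RU) density, each measured once. Compound flowed in HBS (0.01 M HEPES, 0.150 M NaCl, pH 7.4) at 60 μL/min over at least five concentrations, each injected at least twice. A 20 s 0.5 or 1 M NaCl pulse regenerated the chip where needed. Reference-subtracted, blank-corrected sensorgrams (association plus dissociation) were globally fit to 1:1 Langmuir; error is standard error of the fit.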

[2] = Cytotoxicity against HEK293FT cells assessed as cell viability at >10 uM after 24 hrs by WST-1 assay; assay type: cell-based; conditions: human
Summary of the method: (§2)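 HEK293FT cells at 80% confluence in DMEM/10% FBS exposed to compound (up to 0.5 mM) or a water control, in triplicate, for 24 h at 37 °C. WST-1 reagent then added for 2 h. Absorbance at 450 minus 690 nm, blank-corrected, plotted against concentration. Error is SD of three measurements.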

[3] = Binding affinity to HIV-1 FSS RNA in HBS buffer at pH 7.4 by surface plasmon resonance analysis; parameters: species or system Human immunodeficiency virus 1; summary of the method: as §1
[4] = Cellular uptake in cytoplasm of HEK293FT cells at 50 uM measured for 12 hrs by fluorescence microscopy; assay type: ADME, cell-based; conditions: human
[5] = test system: HEK293FT; assay: Binding affinity to HTLV-2 FSS RNA transfected in HEK293FT cells at 1 to 50 uM after 36 hrs by Renilla/firefly luciferase reporter gene assay; assay type: cell-based; conditions: Human T-lymphotropic virus 2
Summary of the method: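 HEK293FT cells transiently transfected with pDualHTLV-2(−1) (Fluc made only via −1 frameshift at the HTLV-2 site) and treated 5 h later with compound (0–50 μM) in triplicate for 36 h at 37 °C. Fluc/Rluc ratio from lysate, relative to untreated transfected cells. Error is SEM.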

[6] = (§3) Binding affinity to HIV-1 FSS RNA in HBS buffer at pH 7.4 assessed as dissociation rate by surface plasmon resonance analysis; parameters: species or system Human immunodeficiency virus 1; summary of the method: as §1
[7] = test system: HEK293FT; assay: Binding affinity to HIV-1 FSS RNA transfected in HEK293FT cells after 36 hrs by Renilla/firefly luciferase reporter gene assay; assay type: cell-based; conditions: Human immunodeficiency virus 1
Summary of the method: (§4)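 HEK293FT cells (1.5 × 10^4/well) transiently transfected with pDualHIV(−1) or in-frame pDualHIV(0) Rluc–FSS–Fluc plasmid (0.2 μg). Compound (0–50 μM) added 5 h later, in triplicate, for 36 h at 37 °C. Fluc/Rluc ratio from lysate, expressed relative to untreated transfected cells (100%). Error is SEM.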

[8] = Cellular uptake in nucleus of HEK293FT cells at 50 uM measured for 12 hrs by fluorescence microscopy; assay type: ADME, cell-based; conditions: human
[9] = test system: Human T-lymphotropic virus 2; assay: Binding affinity to HTLV-2 FSS RNA up to 3 uM by surface plasmon resonance analysis
[10] = Binding affinity to FSS DNA (unknown origin) after 10 mins by fluorescence titration analysis
Summary of the method: (§5)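 Solution fluorescence titration in 20 mM HEPES, 150 mM NaCl. Compound at 1 μM, titrated with unlabeled HIV-1 FSS RNA (10 μM stock), FSS DNA or yeast tRNA (40 μM stocks). 10 min equilibration after each addition. Quenching of benzo[g]quinoline fluorescence read in triplicate 1 min apart, corrected for dilution; KD from saturable quenching. Error is SD.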

[11] = Binding affinity to HIV-1 FSS RNA in 20 mM HEPES buffer by surface plasmon resonance analysis in presence of 150 mM NaCl, 5 mM MgCl2 and 0.005 % tween-20; parameters: species or system Human immunodeficiency virus 1
Summary of the method: (§6)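 SPR with HIV-1 FSS RNA captured on low-density (~300 RU) and high-density (~1200 RU) chips. Compound flowed at 50 μL/min in 20 mM HEPES, 150 mM NaCl, 5 mM MgCl2, 0.005% Tween-20. 0.5 or 1 M NaCl regeneration as needed. Each concentration injected at least twice. Kinetic constants and KD from individual fits of reference-subtracted sensorgrams.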

[12] = test system: Human immunodeficiency virus 1; assay: Antiviral activity against HIV-1 NL4-3 assessed as reduction in viral infectivity in human TZM-bl cells at 20 uM after 48 hrs by firefly luciferase reporter gene assay; assay type: functional; parameters: scale not given: the % may be the effect or the level left
Summary of the method: (§7)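 Single-round infectivity of VSV-G pseudotyped HIV-1 (pDHIV3-GFP, NL4-3 genes minus nef/env) made in transfected HEK293T producer cells. Compounds added to producers 4 h post-transfection; virions harvested at 24 h, filtered, normalized by p24 ELISA. TZM-bl cells (10,000/well) infected with 500 pg p24/well in triplicate for 48 h; LTR-driven firefly luciferase luminescence read. EC50 derived from concentration series.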

[13] = Cytotoxicity against HEK293FT cells assessed as cell viability at <60 uM after 24 hrs by WST-1 assay; assay type: cell-based; conditions: human; summary of the method: as §2
[14] = test system: Human immunodeficiency virus 1; assay: Antiviral activity against HIV-1 NL4-3 assessed as reduction in viral infectivity in human TZM-bl cells after 48 hrs by firefly luciferase reporter gene assay; assay type: functional, organism-based; conditions: Human immunodeficiency virus 1, NL4-3, TZM-bl; summary of the method: as §7
[15] = test system: HEK293FT; assay: Binding affinity to HIV-1 FSS RNA transfected in HEK293FT cells at 50 uM after 36 hrs by Renilla/firefly luciferase reporter gene assay; assay type: cell-based; conditions: Human immunodeficiency virus 1; summary of the method: as §4
[16] = Binding affinity to yeast tRNA after 10 mins by fluorescence titration analysis; parameters: species or system Saccharomyces cerevisiae; summary of the method: as §5
[17] = test system: Human immunodeficiency virus 1; assay: Increase in HIV-1 NL4-3 reverse transcriptase p66/51 level at 10 to 40 uM by Western blotting analysis; assay type: functional, organism-based
Summary of the method: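 Pseudotyped virions from compound-treated producer cells, equal loads by p24 ELISA, pelleted through 20% sucrose at 100,000g. Western blot for RT and p24. Densitometry of nonsaturated bands gave p160/(p66+p51) and total RT/p24 ratios.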

[18] = test system: Human immunodeficiency virus 1; assay: Antiviral activity against HIV-1 NL4-3 infected in TZM-bl cells after 24 hrs
[19] = test system: Human immunodeficiency virus 1; assay: Antiviral activity against HIV-1 NL4-3 assessed as reduction in viral production […] after 24 hrs by fluorescence microscopy; assay type: functional, organism-based
Summary of the method: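 HEK293T producer cells transfected with GFP-marked pseudotyped HIV-1 vector plus VSV-G and treated with compound 4 h after transfection. Proviral GFP expression imaged by fluorescence microscopy 24 h after treatment, before virions were harvested.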

[20] = Binding affinity to HIV-1 FSS RNA in 20 mM HEPES buffer assessed as dissociation rate by surface plasmon resonance analysis in presence of 150 mM NaCl, 5 mM MgCl2 and 0.005 % tween-20; parameters: species or system Human immunodeficiency virus 1; summary of the method: as §6
[21] = test system: Human immunodeficiency virus 1; assay: Binding affinity to HIV-1 FSS RNA in 20 mM HEPES buffer assessed as association rate by surface plasmon resonance analysis in presence of 150 mM NaCl, 5 mM MgCl2 and 0.005 % tween-20; summary of the method: as §6
[22] = Binding affinity to HIV-1 FSS RNA after 10 mins by fluorescence titration analysis; parameters: species or system Human immunodeficiency virus 1; summary of the method: as §5
[23] = Selectivity ratio of KD for yeast tRNA to KD for HIV-1 FSS RNA
Summary of the method: (§8)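 Ratios of fluorescence-titration KD values (20 mM HEPES, 150 mM NaCl; compound 1 μM): KD for FSS DNA or total yeast tRNA divided by KD for HIV-1 FSS RNA.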

[24] = Selectivity ratio of KD for FSS DNA (unknown origin) to KD for HIV-1 FSS RNA; summary of the method: as §8
[25] = test system: Human immunodeficiency virus 1; assay: Antiviral activity against HIV-1 NL4-3 assessed as reduction in viral infectivity in human TZM-bl cells at 40 uM after 48 hrs by firefly luciferase reporter gene assay; assay type: functional
[26] = test system: Human immunodeficiency virus 1; assay: as §3; summary of the method: as §1
[27] = Binding affinity to HIV-1 FSS RNA; parameters: species or system Human immunodeficiency virus 1

SMILES: CCc1nc2cc3ccccc3cc2cc1C(=O)N[C@@H](CSSC[C@H](NC(=O)c1cc2cc3ccccc3cc2nc1CC)C(=O)N1CCC[C@H]1C(=O)N[C@@H](Cc1ccccc1)C(=O)NCCCN)C(=O)N1CCC[C@H]1C(=O)N[C@@H](Cc1ccccc1)C(=O)NCCCN
Ka [1]: 1.07 ×10⁴ /M/s
Activity [2]: Toxic
Kd ([3]; read-out: Kd): 741 nM
Drug uptake [4]: Active
Activity [5]: inactive
Dissociation rate constant (koff) [6]: 7.92 ×10⁻³ /s
Activity [7]: 25%
Drug uptake [8]: Active

Ka [1]: 4.58 ×10³ /M/s
Kd ([3]; read-out: Kd): 2760 nM
Activity [9]: inactive
Dissociation rate constant (koff) [6]: 1.21 ×10⁻² /s
SMILES: CCc1nc2cc3ccccc3cc2cc1C(=O)N[C@@H](C/C=C\C[C@H](N)C(=O)N1CCC[C@H]1C(=O)N[C@@H](Cc1ccccc1)C(=O)NCCCN)C(=O)N1CCC[C@H]1C(=O)N[C@@H](Cc1ccccc1)C(=O)NCCCN

SMILES: CCc1nc2cc3ccccc3cc2cc1C(=O)N[C@@H](C/C=C\C[C@H](NC(=O)c1cc2cc3ccccc3cc2nc1CC)C(=O)N1CCC[C@H]1C(=O)N[C@@H](Cc1ccccc1)C(=O)NCCCN)C(=O)N1CCC[C@H]1C(=O)N[C@@H](Cc1ccccc1)C(=O)NCCCN
Kd [10]: 265 nM
Kd [11]: 71 nM
Activity [12]: >90%
Activity [13]: Non-toxic
Ka [1]: 4.25 ×10⁴ /M/s
Kd ([3]; read-out: Kd): 102 nM
Drug uptake [4]: Active
Activity [5]: inactive
Activity [9]: inactive
EC50 [14]: 3900 nM
Activity [15]: > 50%
Kd [16]: 334 nM
Activity [17]: Active
Activity [18]: Active
Activity [19]: Dose-dependent effect
Kd [20]: 1.35 ×10⁻³ /s
Ka [21]: 2.17 ×10⁴ /M/s
Kd [22]: 66 nM
Ratio [23]: 5
Dissociation rate constant (koff) [6]: 4.11 ×10⁻³ /s
Activity [7]: Dose-dependent effect
Ratio [24]: 4
Drug uptake [8]: Active

Activity [1]: inactive
Kd [3]: Not Active
Activity [9]: inactive
Activity [26]: inactive
SMILES: NCCCNC(=O)[C@H](Cc1ccccc1)NC(=O)[C@@H]1CCCN1C(=O)[C@@H](N)C/C=C/C[C@H](N)C(=O)N1CCC[C@H]1C(=O)N[C@@H](Cc1ccccc1)C(=O)NCCCN
Activity [25]: Active
Activity [15]: inactive
Activity [7]: inactive

Ka [1]: 1.16 ×10³ /M/s
Kd ([3]; read-out: Kd): 19500 nM
Activity [9]: inactive
Kd [22]: 409 nM
Dissociation rate constant (koff) [6]: 2.25 ×10⁻² /s
SMILES: C=CC[C@H](NC(=O)c1cc2cc3ccccc3cc2nc1CC)C(=O)N1CCC[C@H]1C(=O)N[C@@H](Cc1ccccc1)C(=O)NCCCN

Ka [1]: 1.62 ×10³ /M/s
Kd ([3]; read-out: Kd): 4660 nM
Dissociation rate constant (koff) [6]: 7.5 ×10⁻³ /s
SMILES: CCc1nc2ccccc2cc1C(=O)N[C@@H](C/C=C/C[C@H](NC(=O)c1cc2ccccc2nc1CC)C(=O)N1CCC[C@H]1C(=O)N[C@@H](Cc1ccccc1)C(=O)NCCCN)C(=O)N1CCC[C@H]1C(=O)N[C@@H](Cc1ccccc1)C(=O)NCCCN

Activity [9]: inactive
SMILES: NCCCNC(=O)[C@H](Cc1ccccc1)NC(=O)[C@@H]1CCCN1C(=O)[C@@H](N)C/C=C\C[C@H](N)C(=O)N1CCC[C@H]1C(=O)N[C@@H](Cc1ccccc1)C(=O)NCCCN

SMILES: CC(C)(C)NC(=O)[C@@H]1CN(Cc2cccnc2)CCN1C[C@@H](O)C[C@@H](Cc1ccccc1)C(=O)N[C@H]1c2ccccc2C[C@H]1O [INDINAVIR]
EC50 [14]: 14.8 nM

SMILES: CCc1nc2cc3ccccc3cc2cc1C(=O)N[C@@H](C/C=C/C[C@H](NC(=O)c1cc2cc3ccccc3cc2nc1CC)C(=O)N1CCC[C@H]1C(=O)N[C@@H](Cc1ccccc1)C(=O)NCCCN)C(=O)N1CCC[C@H]1C(=O)N[C@@H](Cc1ccccc1)C(=O)NCCCN
Kd [10]: 118 nM
Kd [11]: 96 nM
Activity [25]: >90%
Activity [13]: Non-toxic
Ka [1]: 3.99 ×10⁴ /M/s
Kd ([3]; read-out: Kd): 89 nM
Drug uptake [4]: Active
Activity [5]: inactive
Activity [9]: inactive
EC50 [14]: 25600 nM
Activity [15]: > 50%
Kd [16]: 217 nM
Activity [17]: Active
Activity [18]: Active
Activity [19]: Dose-dependent effect
Kd [20]: 3.46 ×10⁻³ /s
Ka [21]: 3.68 ×10⁴ /M/s
Kd [22]: 101 nM
Ratio [23]: 2.14
Dissociation rate constant (koff) [6]: 3.75 ×10⁻³ /s
Activity [7]: Dose-dependent effect
Drug uptake [8]: Active

Kd [27]: 360000 nM
SMILES: CN(C)CCCNC(=N)c1ccc(C(=N)NCCCN(C)C)cc1

Ka [1]: 7.71 ×10³ /M/s
Kd ([3]; read-out: Kd): 20700 nM
Activity [9]: inactive
Dissociation rate constant (koff) [6]: 1.63 ×10⁻¹ /s
SMILES: CCc1nc2cc3ccccc3cc2cc1C(=O)N[C@@H](C/C=C/C[C@H](N)C(=O)N1CCC[C@H]1C(=O)N[C@@H](Cc1ccccc1)C(=O)NCCCN)C(=O)N1CCC[C@H]1C(=O)N[C@@H](Cc1ccccc1)C(=O)NCCCN
